A short description of data set [1]: Oral bioavailability in canine at 100 mg/kg. In kind it is ADME, organism-based, Canis lupus familiaris. The following applies: dog, in vivo.
A short description of data set [2]: Oral bioavailability in mouse at 100 mg/kg. The data set is classed as ADME, organism-based. The following applies: in vivo.
The subject of data set [3] is Bel7402/5-FU. The data set can be described thus: Antiproliferative activity against human Bel7402/5-FU incubated for 72 hrs by MTT assay. The data set is classed as functional, cell-based. Summed up:
(§1)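 Bel-7402 and its 5-FU-resistant subline were kept in RPMI-1640 with 10% FBS and 1% penicillin/streptomycin at 37 °C under 5% CO2. Cells were seeded at 5000 per well and left for 12 h, then exposed to a concentration series for 72 h. MTT stock (5 mg/mL) was added for 4 h and the product dissolved in DMSO. OD was read at 570 nm and IC50 obtained by curve fitting.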

The test system of data set [4] is Bel-7402. The data set can be described thus: Antiproliferative activity against human Bel7402 incubated for 72 hrs by MTT assay. The data set is classed as functional, cell-based. The following applies: Bel-7402, 72 h. The procedure, abridged:
as §1
On the technique in general: Tetrazolium dyes change colour on reduction, which living cells bring about.

Data set [5] has as its system Bel7402/5-FU. The data set can be described thus: Induction of apoptosis in human Bel7402/5-FU assessed as late apoptotic cells at 5 uM incubated for 48 hrs by annexinV-FITC/propidium iodide staining based flow cytometry (reference value: 0.945 %). For orientation: Flow cytometry measures light scatter and fluorescence of single cells or particles in a stream.
The subject of data set [6] is Bel7402/5-FU. The data set can be described thus: Induction of apoptosis in human Bel7402/5-FU assessed as necrotic cells at 5 uM incubated for 48 hrs by annexinV-FITC/propidium iodide staining based flow cytometry (reference value: 0.157 %).
The test system of data set [7] is Bel7402/5-FU. The data set can be described thus: Induction of apoptosis in human Bel7402/5-FU assessed as early apoptotic cells at 5 uM incubated for 48 hrs by annexinV-FITC/propidium iodide staining based flow cytometry (reference value: 20.1 %).
The test system of data set [8] is Bel7402/5-FU. The data set can be described thus: Induction of apoptosis in human Bel7402/5-FU assessed as viable cells at 5 uM incubated for 48 hrs by annexinV-FITC/propidium iodide staining based flow cytometry (reference value: 96.9 %).

Structures can show the parent of a compound that is named as a salt. A value given as a limit tells only on which side of the number the result lay.

What is called bioavailability is dose-corrected exposure relative to a reference, in per cent. Read a high bioavailability as good availability. As for `C/C1=C\CC[C@@]2(C)O[C@H]2[C@H]2OC(=O)[C@@H](CN(C)C)[C@@H]2CC1`, the bioavailability in data set [1] and in data set [2] was 70% in each case.
A word on the IC50: it is the concentration that inhibits the measured activity by half. Lower therefore signals inhibition by little substance. As for `C=C1C(=O)O[C@H]2[C@H]1CC/C(COC(=O)Cn1cc(F)c(=O)n(Cc3ccc(Br)cc3)c1=O)=C\CC[C@@]1(C)O[C@@H]21`, the IC50 stood at 3.24 µM in data set [3] and 2.67 µM in data set [4].
On to `C=C1C(=O)O[C@H]2[C@H]1CC/C(COC(=O)Cn1cc(F)c(=O)n(Cc3cc(F)ccc3F)c1=O)=C\CC[C@@]1(C)O[C@@H]21`, for which the IC50 came out at 4.61 µM in data set [3] and 3.06 µM in data set [4].
For `C=C1C(=O)O[C@H]2[C@H]1CC/C(COC(=O)Cn1cc(F)c(=O)n(Cc3ccc(F)cc3F)c1=O)=C\CC[C@@]1(C)O[C@@H]21`, the IC50 in data set [3] was found to be 5.01 µM; in data set [4], 3.67 µM.
Turning to `C=C1C(=O)O[C@H]2[C@H]1CC/C(COC(=O)Cn1cc(F)c(=O)n(Cc3ccccc3F)c1=O)=C\CC[C@@]1(C)O[C@@H]21`, the values for the IC50 in data set [3] and in data set [4] were 3.83 µM and 3.77 µM, respectively.
On to `C=C1C(=O)O[C@H]2[C@H]1CC/C(COC(=O)CCC(=O)NCCCCCCNC(=O)Cn1cc(F)c(=O)[nH]c1=O)=C\CC[C@@]1(C)O[C@@H]21`, for which the IC50 in data set [3] and in data set [4] was above 20 µM throughout.
Broadly, the viability is the share of living cells, or the viability signal relative to a control. As to `C=C1C(=O)O[C@@H]2C3O[C@]3(C)CC/C=C(\C)CC[C@@H]12` (stereo partly drawn), the Activity in data set [5] is listed as 2.52%; in data set [6] it was 1.29%; in data set [7], 1.75%. Moreover, the IC50 is 13 µM in data set [3] and 8.62 µM in data set [4]. Moreover, the viability at 5 µM in data set [8] was found to be 94.3%.
As for `C=C1C(=O)O[C@H]2[C@H]1CC/C(COC(=O)Cn1cc(F)c(=O)n(Cc3cccc(F)c3)c1=O)=C\CC[C@@]1(C)O[C@@H]21`, the IC50 came to 3.7 µM in data set [3] and 2.53 µM in data set [4].
The like results for `C=C1C(=O)O[C@H]2[C@H]1CC/C(COC(=O)CCC(=O)NCCCCCCNC(=O)Cn1cc(F)c(=O)n(Cc3ccccc3)c1=O)=C\CC[C@@]1(C)O[C@@H]21` were, in that order, 16.2 µM and 18.3 µM.
The compound `C=C1C(=O)O[C@H]2[C@H]1CC/C(COC(=O)Cn1cc(F)c(=O)n(Cc3ccc(F)cc3)c1=O)=C\CC[C@@]1(C)O[C@@H]21` yielded an IC50 in data set [4] of 2.73 µM.
Turning to `C=C1C(=O)O[C@H]2[C@H]1CC/C(COC(=O)Cn1cc(F)c(=O)n(CCC)c1=O)=C\CC[C@@]1(C)O[C@@H]21`, the IC50 in data set [3] was determined as 9.11 µM; in data set [4] it was 8.58 µM.
On to `C=C1C(=O)O[C@H]2[C@H]1CC/C(Cn1cc(Cn3cc(F)c(=O)n(Cc4ccccc4)c3=O)nn1)=C\CC[C@@]1(C)O[C@@H]21`, for which the results for the IC50 in data set [3] and in data set [4] were 8.84 µM and 9.16 µM, respectively.
The corresponding values for `C=C1C(=O)O[C@H]2[C@H]1CC/C(Cn1cc(Cn3cc(F)c(=O)n(Cc4ccc(F)cc4)c3=O)nn1)=C\CC[C@@]1(C)O[C@@H]21` are 4.86 µM and 4.91 µM.
As to `C=C1C(=O)O[C@H]2[C@H]1CC/C(COC(=O)Cn1cc(F)c(=O)[nH]c1=O)=C\CC[C@@]1(C)O[C@@H]21`, the IC50 in data set [3] and in data set [4] was above 20 µM in each case.
In the case of `O=c1[nH]cc(F)c(=O)[nH]1` [FLUOROURACIL], the Activity in data set [5] is 0.073%; in data set [6], 2.164%; in data set [7] it was 1.85%. For the same compound, the IC50 is above 400 µM in data set [3] and 7.36 µM in data set [4]. Further, the viability at 5 µM in data set [8] is 27.4%.
For `C=C1C(=O)O[C@H]2[C@H]1CC/C(COC(=O)Cn1cc(F)c(=O)n(Cc3c(F)cccc3F)c1=O)=C\CC[C@@]1(C)O[C@@H]21`, the IC50 in data set [3] was 4.98 µM; in data set [4], 4.5 µM.
`C=C1C(=O)O[C@H]2[C@H]1CC/C(COC(=O)Cn1cc(F)c(=O)n(C)c1=O)=C\CC[C@@]1(C)O[C@@H]21`: the results for the IC50 in data set [3] and in data set [4] were 11.7 µM and 9.4 µM, respectively.
`C=C1C(=O)O[C@H]2[C@H]1CC/C(COC(=O)CCC(=O)OCn1cc(F)c(=O)[nH]c1=O)=C\CC[C@@]1(C)O[C@@H]21`: the IC50 in data set [3] and in data set [4] was above 20 µM each time.
On to `C=C1C(=O)O[C@H]2[C@H]1CC/C(COC(=O)Cn1cc(F)c(=O)n(Cc3ccc([N+](=O)[O-])cc3)c1=O)=C\CC[C@@]1(C)O[C@@H]21`, for which the IC50 in data set [3] turned out to be 4.34 µM; in data set [4], 4.07 µM.
Compound `COc1cccc2c1C(=O)c1c(O)c3c(c(O)c1C2=O)C[C@@](O)(C(=O)CO)C[C@@H]3O[C@H]1C[C@H](N)[C@H](O)[C@H](C)O1` [DOXORUBICIN HYDROCHLORIDE] showed an IC50 in data set [3] of 8.36 µM.
For the compound `C=C1C(=O)O[C@H]2[C@H]1CC/C(COC(=O)Cn1cc(F)c(=O)n(Cc3ccc(F)c(F)c3)c1=O)=C\CC[C@@]1(C)O[C@@H]21`, the IC50 was 4.48 µM in data set [3] and 2.7 µM in data set [4].
As for `C=C1C(=O)O[C@H]2[C@H]1CC/C(COC(=O)CCC(=O)N1CCN(C(=O)Cn3cc(F)c(=O)n(Cc4ccccc4)c3=O)CC1)=C\CC[C@@]1(C)O[C@@H]21`, the IC50 in data set [3] and in data set [4] was above 20 µM throughout.
For `C=C1C(=O)O[C@H]2[C@H]1CC/C(COC(=O)Cn1cc(F)c(=O)n(Cc3ccc(Cl)cc3)c1=O)=C\CC[C@@]1(C)O[C@@H]21`, the concentration for half-maximal inhibition (IC50) in data set [3] amounted to 2.42 µM; in data set [4], 2.56 µM.
As for `C=C1C(=O)O[C@H]2[C@H]1CC/C(Cn1cc(Cn3cc(F)c(=O)[nH]c3=O)nn1)=C\CC[C@@]1(C)O[C@@H]21`, the half-inhibitory concentration (IC50) in data set [3] and in data set [4] was above 20 µM each time.
On to `C=C1C(=O)O[C@H]2[C@H]1CC/C(COC(=O)Cn1cc(F)c(=O)n(Cc3ccccc3)c1=O)=C\CC[C@@]1(C)O[C@@H]21`, for which the IC50 in data set [3] amounted to 4.27 µM; in data set [4], 3.98 µM.
Turning to `C=C1C(=O)O[C@H]2[C@H]1CC/C(COC(=O)CCC(=O)N1CCN(C(=O)Cn3cc(F)c(=O)[nH]c3=O)CC1)=C\CC[C@@]1(C)O[C@@H]21`, the IC50 in data set [3] and in data set [4] was above 20 µM in each case.

Values taken from ChEMBL document CHEMBL4311977, “Design and synthesis of parthenolide and 5-fluorouracil conjugates as potential anticancer agents against drug resistant hepatocellular carcinoma” (Eur J Med Chem, 2019).
